Assay results gathered from unrelated publications.
Protocols differ between the studies behind these lines.
CDK6 with cyclin D3: Cyclin-dependent kinase 6, with cyclin D3 (CDK6, Homo sapiens, UniProt Q00534)
CDK6 with cyclin D1: Cyclin-dependent kinase 6, with cyclin D1 (CDK6, Homo sapiens, UniProt Q00534)

Structure (SMILES)	target	test	setting	endpoint	result
Cc1ccc(NC(=O)c2ccc(C)c(C(F)(F)F)c2)cc1C#Cc1nn(C2CCC(O)CC2)c2ncnc(N)c12 (centres unmarked)	CDK6 with cyclin D3	cell-free assay	10 µM	remaining signal	120%
CC(C)(C)c1nc(-c2cccc(NS(=O)(=O)c3c(F)cccc3F)c2F)c(-c2ccnc(N)n2)s1	CDK6 with cyclin D3	enzyme activity, inhibitor, radiometric	1 µM	remaining activity	74%
CN1CC(Oc2cnc(C#N)cc2-c2ccn3nc(NC(=O)C4CC4)cc3c2)C1	CDK6 with cyclin D3	enzyme activity, inhibitor	1 µM	inhibition	-8%
Cc1cnc(NC2CCOCC2)nc1-n1cnc(C(=O)NC(CN)c2cc(F)cc(Cl)c2)c1 (centres unmarked)	CDK6 with cyclin D3	enzyme activity, inhibitor, radiometric	1 µM	remaining activity	31%
CCN(CC)CCNC(=O)c1c(C)[nH]c(/C=C2\C(=O)Nc3ccc(F)cc32)c1C	CDK6 with cyclin D3	enzyme activity, inhibitor	0.3 µM	inhibition	13%
CC(C)(C)c1nc2c(s1)c1nc(N)ncc1c1ccc(NS(=O)(=O)c3c(F)cccc3F)c(F)c12	CDK6 with cyclin D1	enzyme activity, inhibitor, radiometric	1 µM	remaining activity	113%
CNC(=O)c1cc(Oc2ccc(NC(=O)Nc3ccc(Cl)c(C(F)(F)F)c3)cc2)ccn1	CDK6 with cyclin D3	enzyme activity, inhibitor	0.3 µM	inhibition	-11%
CC(C)(O)[C@H]1CC[C@H](Nc2ccc3ncc(-c4cccc(C(F)(F)F)c4)n3n2)CC1	CDK6 with cyclin D1	enzyme activity, inhibitor	1 µM	remaining activity	101%
O=C(Nc1cnn(-c2csc(C(=O)NC3COC3)c2)c1)Nc1c(F)cccc1Cl	CDK6 with cyclin D1	enzyme activity, inhibitor	5 µM	remaining activity	105%
Cc1ccc(Nc2nccc(N(C)c3ccc4c(C)n(C)nc4c3)n2)cc1S(N)(=O)=O	CDK6 with cyclin D3	enzyme activity, inhibitor	10 µM	inhibition	38%
CCCS(=O)(=O)Nc1ccc(F)c(C(=O)c2c[nH]c3ncc(-c4ccc(Cl)cc4)cc23)c1F	CDK6 with cyclin D3	enzyme activity, inhibitor	1 µM	inhibition	< 10%
O=C1NC(=O)c2cc(Nc3ccc(F)cc3)c(Nc3ccc(F)cc3)cc21	CDK6 with cyclin D1	cell-free assay	0.5 µM	remaining signal	99%
CCCOc1ccc(OC)c(F)c1C(=O)c1ccc(C(=O)N[C@@H]2CNC[C@H]2NC(=O)c2ccc3[nH]ncc3c2)cc1	CDK6 with cyclin D3	enzyme activity, inhibitor	10 µM	remaining activity	83%
N#CCCc1ccc2c(c1)-c1[nH]c3ccc([N+](=O)[O-])cc3c1CC(=O)N2	CDK6 with cyclin D3	cell-free assay	0.5 µM	remaining signal	26%
O=C(Nc1cnn(-c2csc(C(=O)NC3COC3)c2)c1)Nc1ccccc1Cl	CDK6 with cyclin D1	enzyme activity, inhibitor	5 µM	remaining activity	95.4%
Cn1cnc(Br)c1C1=CN(c2ncnc3[nH]cnc23)CCS1	Cyclin-dependent kinase 6 (CDK6, Homo sapiens, UniProt Q00534)	enzyme activity, inhibitor, radiometric	2 µM	inhibition	40.4%
O=C1Nc2ccc(Cl)cc2C1=Cc1cc(Cl)c(O)c(Cl)c1	CDK6 with cyclin D1	cell-free assay	0.5 µM	remaining signal	97%
